M1 agonist: M1 muscarinic receptor agonism; CHO-M1 cells, Fluo-4 calcium fluorescence, agonist mode; active compounds read high; B-score at 10 µM; 3% of 64,000 active; AID 626;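 active means fluorescence rise, raw or as B-score row- and column-corrected plate score, outside the 99.7% band of its plate's samples, either direction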
SF1 activator: activators of human nuclear receptor SF-1. CHO-K1 Gal4-SF-1 LBD luciferase reporter; % increase over DMSO SF-1-specific signal. activation, % at 10 µM. 1.9% of 65,000 active. AID 522;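 active means activation above the mean activation of all tested compounds plus 3 SD, cut at about 50% in these data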
Target sequence (Q13285 whole entry, looked up, the tested form may be a part): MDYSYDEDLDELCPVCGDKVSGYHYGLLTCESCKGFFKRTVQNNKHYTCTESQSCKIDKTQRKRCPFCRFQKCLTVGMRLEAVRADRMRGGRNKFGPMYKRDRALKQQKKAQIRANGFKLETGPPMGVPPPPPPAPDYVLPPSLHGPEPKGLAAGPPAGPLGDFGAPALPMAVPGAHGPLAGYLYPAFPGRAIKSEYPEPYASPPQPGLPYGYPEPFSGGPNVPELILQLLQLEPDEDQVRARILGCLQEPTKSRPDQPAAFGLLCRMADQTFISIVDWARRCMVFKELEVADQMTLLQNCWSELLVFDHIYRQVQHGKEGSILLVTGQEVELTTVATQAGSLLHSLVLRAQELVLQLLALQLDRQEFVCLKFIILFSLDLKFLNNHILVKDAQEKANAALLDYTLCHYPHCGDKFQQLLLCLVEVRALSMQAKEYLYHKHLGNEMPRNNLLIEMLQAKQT
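Assay system: CHO-K1 cells co-transfected with Gal4 DBD–human SF-1 LBD, 5xGal4 luciferase reporter / Input: 4,000 cells per well / Incubation: 20 h compound exposure at 37 °C after 1 h cell settling / Detection: SteadyLite luciferase luminescence / Control set: DMSO negative control and −SF1 background wells / Replication: one test per compound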
D1 mod: allosterically modulates the human D1 dopamine receptor | 5.9% of 58,000 active | HEK293 D1, CRE-luciferase, dopamine EC30 potentiation; actives deviate in either direction | B-score at 10 µM | AID 641 | P21728;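 active means luminescence count or its row- and column-corrected plate score outside the 99.7% band of the plate's sample wells, on either side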
RORA act: activators of human nuclear receptor RORA | P35398 | CHO-K1 Gal4-RORA LBD luciferase reporter, luminescence; percent increase over mock-subtracted basal signal | activation, % at 10 µM | 1.5% of 65,000 active | AID 560;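 active means activation above the mean of all tested compounds plus 3 SD, cut at about 49% in these data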;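 further: 0% = DMSO-treated RORA cells and 100% = added signal equal to DMSO minus mock-transfected cells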
Htt clearance: mutant huntingtin protein clearance. HeLa Exon1htt(103Q)mCFP, aggregate imaging; zero = plate's median compound well. 0.42% of 47,000 active. inhibition, % at 1.5 µM. AID 853;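 active means inhibition of aggregate fluorescence above about 70%, also judged a hit by eye on the cell image, limit read from the data, passing the limit was not always enough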;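 further: cells exposed to compound for three days before fixation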
M1 antag: antagonists of rat M1 muscarinic receptor | CHO-M1 cells, Fluo-4 calcium, ACh EC80 antagonist mode; active compounds read low | 3.4% of 64,000 active | B-score at 10 µM | AID 628;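 active means calcium fluorescence response, raw or row-and-column corrected B-score, differing from the plate sample mean either way at a set confidence level, mostly lower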
M1 antag confirm: M1 muscarinic receptor (rat) antagonism, confirmed | 43% of 1,700 active | calcium response (max-min fluorescence) at 10 µM | shares compounds with M1 antag | CHO-M1 cells, Fluo-4 calcium, ACh EC80 antagonism; active compounds read low;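 active means calcium response below the same-plate mean of wells given acetylcholine alone at its 80%-effect dose, minus 3 SD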;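 further: raw fluorescence intensity difference in arbitrary instrument units and not normalized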
mGluR4 antag: acts on human mGluR4 in M1 antagonist selectivity test | shares compounds with M1 antag | CHO-mGluR4 calcium flux, Fluo-4 fluorescence, glutamate EC80; active compounds read low | fluorescence response (max-min) at 10 µM | 0.9% of 1,700 active | AID 678;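 active means fluorescence response below the plate's average for near-maximal glutamate wells, less 3 SD of those wells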;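 further: raw unnormalized fluorescence span taken in the window right after glutamate addition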
D1 mod confirm: confirmation of human D1 dopamine receptor allosteric modulators; shares compounds with D1 mod; HEK293 D1 CRE-luciferase, dopamine EC30 potentiation; active compounds read high; luminescence at 10 µM; 88% of 2,200 active;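 active means luminescence in either of two replicates above the same-plate mean plus 3 SD of the low-dose dopamine control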
D1 no dopamine: D1 (human) signaling in absence of dopamine | shares compounds with D1 mod | HEK293 D1 CRE-luciferase, luminescence, no dopamine; active compounds read high | luminescence at 10 µM | 0.8% of 1,900 active | AID 646; in the data active means luminescence above about 3900
Isoprot counter: alters isoproterenol CRE-luciferase response in HEK293 cells | AID 647 | HEK293 D1 CRE-luciferase, isoproterenol EC30 counter-screen | 63% of 2,200 active | calls only at 10 µM | shares compounds with D1 mod;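 active means luminescence in either replicate above plate mean of wells with a partly effective reference agonist dose plus 3 SD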;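 further: isoproterenol raises cAMP through native beta-adrenoceptor Gs so signal bypasses D1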
* marks the source's active call; other numbers are inactive results; i = inactive; . = not tested or not shown; + = active, no number. An excerpt weighted towards active compounds, which were near 11% of everything screened.

SMILES | M1 agonist | SF1 activator | D1 mod | RORA act | Htt clearance | M1 antag | M1 antag confirm | mGluR4 antag | others
CCOC(=O)C1CCN(C(=O)CSC2=NCCS2)CC1 | -0.78 | 10 | -0.021 | 10 | . | -0.61 | . | .
CCC(=O)N1c2ccc(S(=O)(=O)CCC(=O)N3CCn4c3nc3ccccc34)cc2CC1C (stereo unspecified) | 0.61 | -11 | 3.9* | -24 | . | -3.3* | 508 | 208 | D1 mod confirm=12244*;D1 no dopamine=1788;Isoprot counter=+
COc1ccc(OCc2cccc(C(=O)Nn3cc([N+](=O)[O-])cn3)c2)cc1 | . | . | . | . | -60 | . | . | .
CCSc1nc2cc(OC)c(OC)cc2c(=O)n1CC | 0.25 | 12 | 11* | -9 | . | -3.1* | 566 | 241 | D1 mod confirm=13604*;D1 no dopamine=1368;Isoprot counter=+
CCOC(=O)c1oc2ccc(Br)cc2c1NC(=O)CN1CCN(C)CC1 | -0.52 | -17 | 5.7* | -11 | 22 | -2.9* | 450* | 296 | D1 mod confirm=5896*;D1 no dopamine=1096;Isoprot counter=i
CCN(CC)S(=O)(=O)c1cccc2c(N(C)C)cccc12 | 0.21 | -13 | -0.09 | -15 | 29 | -0.71 | . | .
Cc1cc(C)c2nc(N3CCC(C(=O)N4CCCC4)CC3)sc2c1 | -0.1 | -1 | 3.5* | 6 | 30 | -8* | 233* | 180 | D1 mod confirm=5940;D1 no dopamine=1656;Isoprot counter=i
CC(C)(C)n1nnnc1C(c1cccs1)N(Cc1ccccc1)Cc1cccnc1 (stereo unspecified) | -0.23 | -8 | -0.33 | -4 | 32 | -4.7* | 377* | 236
CCOc1ccccc1-n1c(SCC(=O)NC(C)CC)nnc1-c1ccoc1C (stereo unspecified) | 0.083 | 12 | -0.62 | -16 | . | -0.00019 | . | .
COCCn1c(SCC(=O)NCC2CCCO2)nc2c(c1=O)SC(C)C2 (stereo unspecified) | 0.03 | -34 | -0.8 | 17 | . | 0.11 | . | .
COc1ccc(S(=O)(=O)NCC2CCC(C(=O)N3CCC4(CC3)OCCO4)CC2)cc1 (stereo unspecified) | -0.85 | 4 | -0.084 | -28 | 29 | 0.052 | . | .
COc1nc(-c2ccc(C)cc2)ccc1-c1noc(-c2ccco2)n1 | -0.72 | 16 | 0.98 | 19 | . | 1.2 | . | .
CN1C(=O)N(C)C2C1NC(=O)N2C (stereo unspecified) | -0.57 | 1 | -0.44 | 6 | . | -9.2* | 521 | 214
CCCCS(=O)(=O)NC1=NCN(Cc2ccco2)CN1 | 0.25 | 13 | -0.67 | -20 | -81 | 0.013 | . | .
CCSc1nc2c(c(=O)n(C)c(=O)n2C)n1Cc1ccc(Cl)cc1 | 0.44 | 8 | 1.7 | 20 | -45 | -3.7* | 410 | 225
O=C(c1ccco1)N1CCN(S(=O)(=O)c2ccc3c(c2)CCN3C(=O)C2CC2)CC1 | -1.2 | 14 | 4.2* | -21 | 1 | -2.4* | 633 | 242 | D1 mod confirm=11508*;D1 no dopamine=1616;Isoprot counter=i
COc1ccc2c(c1)-c1nc(NC(=O)c3ccco3)sc1CC2 | 0.5 | . | . | . | . | 1.5 | . | .
Cc1cccc(-n2ncc3c(N)ncnc32)c1 | -0.33 | 38 | 0.86 | 32 | . | -0.48 | . | .
CCc1ccc(-c2nc(CN3CCC(C(=O)N4CCN(c5ccccn5)CC4)CC3)c(C)o2)cc1 | 0.42 | 2 | 7.1* | -6 | . | -2.6* | 411 | 213 | D1 mod confirm=6240*;Isoprot counter=+
COc1ccc(C2C(C(=O)N3CCN(c4ccccc4)CC3)c3ccccc3C(=O)N2C)cc1OC (stereo unspecified) | 0.53 | 11 | -0.67 | -5 | -10 | -4.4* | 538 | 201
COC(=O)c1oc2c(c1C)C1(CCC2)SCCS1 | 1.2 | 4 | 1.8 | -9 | -67 | -6.8* | 259* | 183
CC(C)Cc1cc(C(=O)NCCCN2CCOCC2)no1 | 0.21 | -2 | . | -17 | . | 0.2 | . | .
CCc1cc2c(=O)n(CC)c(SC(C)C(=O)Nc3c(C)n(C)n(-c4ccccc4)c3=O)nc2s1 (stereo unspecified) | . | . | . | . | 40 | . | . | .
COCCN(CC(=O)Nc1ccccc1)S(=O)(=O)c1ccc(S(=O)(=O)N2CCCC2)cc1 | 0.27 | -2 | 0.44 | -6 | . | 0.53 | . | .
COc1ccc(C)cc1S(=O)(=O)N1c2ccccc2CC1C (stereo unspecified) | . | . | . | . | -12 | . | . | .
SMILES | M1 agonist | SF1 activator | D1 mod | RORA act | Htt clearance | M1 antag | M1 antag confirm | mGluR4 antag | others
CCN(CC)CCOC(=O)c1c(C)oc2ccc(O)cc12 | 0.048 | -9 | -1.6 | -20 | 33 | -3.3* | 296* | 258
COc1ccc(C2CC(c3cc(OC)ccc3OC)n3nnnc3N2)cc1 (stereo unspecified) | 1.4 | -2 | 2.7* | -3 | . | -17* | 635 | 240 | D1 mod confirm=9576*;D1 no dopamine=1560;Isoprot counter=i
CC(C)C(CO)NC(=O)CC(=O)NC(CO)C(C)C (stereo unspecified) | 1.4 | -3 | 0.75 | -12 | 9 | 0.39 | . | .
Cc1cc(-c2nnc3sc(C4CCCCC4)nn23)n[nH]1 | -0.075 | -12 | 7.8* | 45 | -2 | -0.13* | 518 | 214 | D1 mod confirm=14928*;Isoprot counter=+
N#CCSC1=Nc2ccccc2C2=NC(CCC(=O)N3CCN(c4ccccc4)CC3)C(=O)N12 (stereo unspecified) | 1.5 | -1 | -0.25 | -26 | 37 | -0.51 | . | .
Cc1ccc(C(=O)c2c[nH]c(C(=O)NCc3cccnc3)c2)cc1 | . | . | . | . | 32 | . | . | .
O=c1c2ccccc2n(Cc2ccc(F)cc2)c(=O)n1C1CCCC1 | -0.00025 | 6 | 4.9* | -4 | . | -14* | 576 | 252 | D1 mod confirm=9856*;D1 no dopamine=1664;Isoprot counter=+
Cc1oc2c(c1C(=O)NCc1ccccc1)CCCC2 | 0.37 | -1 | . | 4 | . | -3.7* | 643 | 188
CCN(C(=O)Cc1c(C(=O)O)[nH]c2ccccc12)c1cc(OC)ccc1OC | -0.64 | 4 | -0.025 | -25 | 12 | -2.2* | 448 | 207
CCOC(=O)c1oc2cc(O)c(CC)cc2c(=O)c1-c1ccc2c(c1)OCCO2 | 0.45 | -9 | -0.22 | 11 | . | 0.43 | . | .
CCCCc1ccc(-c2ccc(Br)cc2O)nc1 | . | . | . | . | 7 | . | . | .
O=C(CSc1nc2ncccc2[nH]1)NCc1ccccc1 | -0.21 | 6 | -1 | 14 | -4 | -0.2 | . | .
CC1CCN(Cc2ccc(NC(=O)CC3Oc4ccccc4NC3=O)cc2)CC1 (stereo unspecified) | -0.7 | -9 | 2.8* | -2 | -12 | -11* | 24* | 229 | D1 mod confirm=5132;D1 no dopamine=1676;Isoprot counter=i
COc1ccc2nc(NC(=O)CSc3nc4cccnc4n3C)sc2c1 | . | -15 | . | -2 | . | . | . | .
CCOc1nc(C#N)nc(N2CCCCC2)n1 | -1.6 | -4 | 2.6* | 16 | . | -1.2* | 430* | 234 | D1 mod confirm=10912*;D1 no dopamine=1612;Isoprot counter=+

Assay outcomes from PubChem.
